Screens as filed in PubChem.
Shown are actives, neighbours in structure and some others; about 5.1% of the full set was active somewhere.
STAT1 blocker: inhibitors of IFN-gamma induced STAT1 signaling; NIH 3T3 STAT1-luciferase reporter, luminescence; inhibition, % at 5.5 µM; actives 0.35% (n = 200,000);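 active = inhibition above a set limit, the mean inhibition across all tested compounds plus 3 SD, cut at about 34% in these data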
STAT3 inh-1: STAT3 signaling inhibition. U3A cells, IL-6 STAT3-luciferase reporter, luminescence; host cell line lacks STAT1. inhibition, % at 5.5 µM. actives 0.89% (n = 190,000);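 active = inhibition above the mean inhibition across all screened compounds plus 3 SD, cut at about 44% in these data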
APP 5'UTR act: activates APP 5'UTR luciferase reporter. activation, % at 2 µM. SH-SY5Y APP 5'UTR luciferase reporter, luminescence; zero percent = DMSO vehicle wells. actives 1% (n = 190,000). AID 1276;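 active = activation above a set limit, based on mean plus 3 SD of controls, cut at about 140% in these data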
STAT3 act-1: increases IL-6 driven STAT3 reporter signal; actives 0.91% (n = 190,000); activation (% of control), % at 5.6 µM; U3A cells, IL-6 STAT3-luciferase reporter, luminescence; 100% = signal with IL-6 EC80 alone;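 active = activation above the screen-wide mean of compound activation plus 3 SD, cut at about 130% in these data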
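Test system: Human STAT1-deficient U3A cells with stable STAT3-luciferase reporter | Also added: Interleukin-6, 33 ng/mL | Timing: Compound pre-incubation 1 h before IL-6, then 6 h stimulation at 37 °C | Technique: Luciferase reporter luminescence | Read-out: Percent of IL-6-only median luminescence | Benchmarks: IL-6-only wells as 100% reference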
STAT1 act-1: STAT1 signaling activation | NIH 3T3 STAT1-luciferase reporter, IFN-gamma, luminescence; 100% = IFN-gamma alone, no compound | activation (% of control), % at 5.5 µM | actives 2.6% (n = 200,000) | AID 932;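 active = activation above the screen-wide mean activation plus 3 SD, cut at about 130% in these data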
NF-kB expr up: compounds increasing NF-kB expression in human neuronal cells | NF-kB reporter expression; hits give high values | fold change at 12.5 µM | actives 1.6% (n = 190,000) | AID 1239; in the data active = fold change above about 3.3
STAT3 inh-2: STAT3 inhibition, confirmation assay; shares compounds with STAT3 inh-1; U3A cells, IL-6 STAT3 luciferase reporter, luminescence; cell line lacks STAT1; inhibition, % at 5.7 µM; actives 45% (n = 1,200); AID 1265;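 active = inhibition above the hit cutoff computed for the primary STAT3 screen, cut at about 44% in these data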
NFkB inh 2: counter-screen for STAT3 inhibitors: NF-kappaB inhibition | shares compounds with STAT3 inh-1 | HEK293T NF-kB luciferase reporter, TNF-alpha induced | inhibition, % at 5.7 µM | actives 36% (n = 1,200) | AID 1308;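 active = inhibition above the mean of solvent-only control wells plus 3 SD, cutoff set per campaign, cut at about 13% in these data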
STAT1 inh 2: counter-screen for STAT3 inhibitors: STAT1 inhibition. AID 1317. actives 27% (n = 1,200). inhibition, % at 5.7 µM. shares compounds with STAT3 inh-1. NIH 3T3 STAT1-luciferase reporter, IFN-gamma induced, luminescence;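 active = inhibition above the mean plus 3 SD of solvent-only control wells, limit set per screening run, cut at about 16% in these data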
STAT3 act-2: confirmation of STAT3 signaling activators | shares compounds with STAT3 act-1 | U3A STAT3-luciferase reporter, IL-6 potentiation, luminescence; U3A cells lack STAT1; 100 means same as IL-6 alone | potentiation (% of control), % at 5.7 µM | actives 64% (n = 1,200);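 active = percent activation of the STAT3 luciferase reporter above a set limit taken from the earlier primary screen, cut at about 130% in these data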
NFkB act STAT3ct: NF-kappaB activation in STAT3 activator counter-screen | activation (% of control), % at 5.7 µM | actives 11% (n = 1,200) | shares compounds with STAT3 act-1 | human cells, NF-kappaB reporter activation; in the data active = activation above about 120%;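 also: reporter induced by TNF-alpha stimulation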
STAT1 act-2: activates STAT1, counter-screen to STAT3 activators. NIH 3T3 STAT1-luciferase reporter, IFN-gamma, luminescence. shares compounds with STAT3 act-1. actives 13% (n = 1,200). activation (% of control), % at 5.7 µM;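 active = activation above the solvent-only control well mean plus 3 SD, set per screening run, cut at about 120% in these data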
STAT1 activ conf: confirmation of STAT1 signaling activators; actives 97% (n = 1,200); NIH 3T3 STAT1-luciferase reporter, IFN-gamma potentiation, luminescence; 100% = IFN-gamma EC80 alone, no compound; shares compounds with STAT1 act-1; activation (% of control), % at 5.7 µM;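 active = activation above a set limit carried over from the earlier primary STAT1 screen, cut at about 140% in these data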
NFkB act STAT1ct: counter-screen for STAT1 activators: NF-kappaB activation. shares compounds with STAT1 act-1. HEK293T NF-kB luciferase reporter, TNF-alpha stimulated, luminescence; 100% = TNF-alpha with vehicle only. activation (% of control), % at 5.7 µM. actives 43% (n = 1,200). AID 1306;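 active = activation above the mean of solvent-only control wells plus 3 SD, set per campaign, cut at about 130% in these data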;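 also: TNF-alpha given at a submaximal dose yielding about 80% of full reporter signal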
STAT3 act STAT1c: counter-screen for STAT1 activators: human STAT3 activation; shares compounds with STAT1 act-1; U3A cells STAT3-luciferase reporter, IL-6, luminescence; cells lack STAT1; 100 = IL-6 alone, no compound effect; activation (% of control), % at 5.7 µM; actives 46% (n = 1,200);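 active = activation above the solvent-only control well mean plus 3 SD, set per plate batch, cut at about 110% in these data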;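 also: higher means more STAT3 reporter activation so hits are non-selective activators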
Numbers stand for hits.

How did CCCCn1c(=O)c(C(=O)Nc2ccsc2C(=O)OC)c(O)c2ccccc21 do in these assays?
STAT1 blocker: inactive; STAT3 inh-1: inactive; APP 5'UTR act: inactive; STAT3 act-1: 145.1; STAT1 act-1: inactive; NF-kB expr up: inactive; STAT3 act-2: 164.8; NFkB act STAT3ct: inactive; STAT1 act-2: inactive

What do the screens show for `Nc1nc(SCCC(F)=C(F)F)n[nH]1`?
STAT1 blocker: inactive; STAT3 inh-1: inactive; APP 5'UTR act: inactive; STAT3 act-1: inactive; STAT1 act-1: inactive; NF-kB expr up: inactive

What do the screens show for `CC1=NN(c2ccccc2)C(=O)/C1=C/c1c(O)[nH]c(=O)[nH]c1=O`?
STAT1 blocker: inactive; STAT3 inh-1: inactive; APP 5'UTR act: inactive; STAT3 act-1: 142.6; STAT1 act-1: inactive; NF-kB expr up: inactive; STAT3 act-2: 135.0; NFkB act STAT3ct: inactive; STAT1 act-2: inactive

How did O=C1c2cccc3cccc(c23)C(=O)N1/N=C/c1c(O)n(-c2ccccc2)c(=O)[nH]c1=O do in these assays?
STAT1 blocker: inactive; STAT3 inh-1: inactive; APP 5'UTR act: inactive; STAT3 act-1: inactive; STAT1 act-1: inactive; NF-kB expr up: inactive

Results for Fc1ccc(C2NCCc3[nH]cnc32)cc1 (centres undefined) ?
STAT1 blocker: inactive; STAT3 inh-1: inactive; APP 5'UTR act: inactive; STAT3 act-1: inactive; STAT1 act-1: inactive; NF-kB expr up: inactive

Results for c1ccc(C2CC3CC(c4ccco4)N2O3)cc1 (centres undefined) ?
STAT1 blocker: inactive; STAT3 inh-1: inactive; APP 5'UTR act: inactive; STAT3 act-1: inactive; STAT1 act-1: inactive; NF-kB expr up: inactive

How did CCCC(C)C1(CC)C(=O)NC(=Nc2ccc(OC)cc2)NC1=O (centres undefined) do in these assays?
STAT1 blocker: inactive; STAT3 inh-1: inactive; APP 5'UTR act: inactive; STAT3 act-1: inactive; STAT1 act-1: inactive; NF-kB expr up: inactive

How did CC1=NN(c2ccccc2)C(=O)C1/C=C1\C(=O)NC(=O)N(c2cc(C)cc(C)c2)C1=O (centres undefined) do in these assays?
STAT1 blocker: inactive; STAT3 inh-1: inactive; APP 5'UTR act: inactive; STAT3 act-1: 158.8; STAT1 act-1: inactive; NF-kB expr up: inactive; STAT3 act-2: 142.2; NFkB act STAT3ct: inactive; STAT1 act-2: inactive

What do the screens show for `CC(C)n1c(=O)c(C=Nc2cccc([N+](=O)[O-])c2)c(O)n(CCc2ccccc2)c1=O`?
STAT1 blocker: inactive; STAT3 inh-1: inactive; APP 5'UTR act: inactive; STAT3 act-1: 136.6; STAT1 act-1: inactive; NF-kB expr up: inactive; STAT3 act-2: 139.2; NFkB act STAT3ct: inactive; STAT1 act-2: inactive

Results for O=C1N(CN2CCOCC2)c2ccccc2C1(O)c1c[nH]c2ccccc12 (centres undefined) ?
STAT1 blocker: inactive; STAT3 inh-1: inactive; APP 5'UTR act: inactive; STAT3 act-1: 136.1; STAT1 act-1: inactive; NF-kB expr up: inactive; STAT3 act-2: inactive; NFkB act STAT3ct: inactive; STAT1 act-2: inactive

Results for CN1C2CCC1/C(=C/c1ccccn1)C(=O)/C2=C\c1ccccn1 ?
STAT1 blocker: inactive; STAT3 inh-1: 52.7; APP 5'UTR act: inactive; STAT3 act-1: inactive; STAT1 act-1: 209.1; NF-kB expr up: inactive; STAT3 inh-2: inactive; NFkB inh 2: inactive; STAT1 inh 2: inactive; STAT1 activ conf: 476.9; NFkB act STAT1ct: 252.3; STAT3 act STAT1c: inactive

Results for Cc1ccc(S(=O)(=O)NC(Cc2cnc[nH]2)C(=O)O)cc1 (centres undefined) ?
STAT1 blocker: inactive; STAT3 inh-1: inactive; APP 5'UTR act: inactive; STAT3 act-1: inactive; STAT1 act-1: inactive; NF-kB expr up: inactive

What do the screens show for `c1ccc2c(CNC3CCCCCC3)c[nH]c2c1`?
STAT1 blocker: inactive; STAT3 inh-1: inactive; APP 5'UTR act: inactive; STAT3 act-1: 151.7; STAT1 act-1: inactive; NF-kB expr up: inactive; STAT3 act-2: 139.2; NFkB act STAT3ct: inactive; STAT1 act-2: inactive

How did O=C(CNC1CCCC1)Nc1ccc(N2CCCCCC2)cc1 do in these assays?
STAT1 blocker: inactive; STAT3 inh-1: inactive; APP 5'UTR act: inactive; STAT3 act-1: inactive; STAT1 act-1: inactive; NF-kB expr up: inactive

How did CC1=NN(c2ccccc2)C(=O)C1/C=C1\C(=O)NC(=O)N(c2ccc(C)c(C)c2)C1=O (centres undefined) do in these assays?
STAT1 blocker: inactive; STAT3 inh-1: inactive; APP 5'UTR act: inactive; STAT3 act-1: 162.2; STAT1 act-1: inactive; NF-kB expr up: inactive; STAT3 act-2: inactive; NFkB act STAT3ct: inactive; STAT1 act-2: inactive

Results for CN1CCc2c(C#N)c(Cl)nc(Cl)c2C1 ?
STAT1 blocker: inactive; STAT3 inh-1: inactive; APP 5'UTR act: inactive; STAT3 act-1: inactive; STAT1 act-1: inactive; NF-kB expr up: inactive
